ChEMBL document CHEMBL1153921, “Design, synthesis, and biological evaluation of novel 1-(1H-1,2,4-triazole-1-yl)-2-(2,4-difluorophenyl)-3-substituted benzylamino-2-propanols” (2009)
Converted amounts (≈) assume the structure as drawn.

Tests used:
Type in all cases: functional
[1] = system: Pichia kudriavzevii; assay: Antimicrobial activity against Candida krusei by micro-broth dilution method
Outline: (§1)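 Clinical isolates. Tested by broth microdilution in 96-well plates following NCCLS M27-A2. MIC80, the minimum concentration inhibiting growth by 80%, was recorded. Marketed reference antifungals were included as positive controls.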

[2] = system: Candida albicans; assay: Antimicrobial activity against Candida albicans by micro-broth dilution method
Outline: (§2)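 ATCC standard strains. Broth microdilution in 96-well plates following NCCLS M27-A2 (reference broth dilution method for yeasts). Endpoint is MIC80, the lowest concentration giving 80% growth inhibition. Marketed reference antifungals ran alongside as positive controls.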

[3] = system: Cryptococcus neoformans; assay: Antimicrobial activity against Cryptococcus neoformans by micro-broth dilution method; outline: as §2
[4] = system: Candida parapsilosis; assay: Antimicrobial activity against Candida parapsilosis by micro-broth dilution method; settings: Lodderomyces parapsilosis; outline: as §1
[5] = system: Candida tropicalis; assay: Antimicrobial activity against Candida tropicalis by micro-broth dilution method; outline: as §1
[6] = system: Trichophyton rubrum; assay: Antimicrobial activity against Trichophyton rubrum by micro-broth dilution method; outline: as §1
[7] = system: Nannizzia gypsea; assay: Antimicrobial activity against Microsporum gypseum by micro-broth dilution method; outline: as §1
[8] = system: Aspergillus fumigatus; assay: Antimicrobial activity against Aspergillus fumigatus by micro-broth dilution method; outline: as §1

SMILES	MIC80 [1] [µg/mL]	MIC80 [2] [µg/mL]	MIC80 [3] [µg/mL]	MIC80 [4] [µg/mL]	MIC80 [5] [µg/mL]	MIC80 [6] [µg/mL]	MIC80 [7] [µg/mL]	MIC80 [8] [µg/mL]
CCCCN(Cc1ccccc1F)CC(O)(Cn1cncn1)c1ccc(F)cc1F (centres undefined)	0.25 (≈ 0.597 µM)	0.0625 (≈ 0.149 µM)	0.25 (≈ 0.597 µM)	0.25 (≈ 0.597 µM)	0.25 (≈ 0.597 µM)	1 (≈ 2.39 µM)	0.25 (≈ 0.597 µM)	16 (≈ 38.2 µM)
CCCCN(Cc1ccccc1Cl)CC(O)(Cn1cncn1)c1ccc(F)cc1F (centres undefined)	1 (≈ 2.3 µM)	1 (≈ 2.3 µM)	0.25 (≈ 0.575 µM)	0.25 (≈ 0.575 µM)	0.25 (≈ 0.575 µM)	1 (≈ 2.3 µM)	0.25 (≈ 0.575 µM)	> 64
CC(C)N(Cc1ccc(Br)cc1)CC(O)(Cn1cncn1)c1ccc(F)cc1F (centres undefined)	0.25 (≈ 0.537 µM)	0.0039 (≈ 0.00838 µM)	0.25 (≈ 0.537 µM)	0.0625 (≈ 0.134 µM)	0.0625 (≈ 0.134 µM)	0.0625 (≈ 0.134 µM)	0.0156 (≈ 0.0335 µM)	4 (≈ 8.6 µM)
CCCN(Cc1ccc(F)cc1)CC(O)(Cn1cncn1)c1ccc(F)cc1F (centres undefined)	0.0625 (≈ 0.155 µM)	0.0625 (≈ 0.155 µM)	0.0625 (≈ 0.155 µM)	0.0625 (≈ 0.155 µM)	0.25 (≈ 0.618 µM)	1 (≈ 2.47 µM)	0.0039 (≈ 0.00964 µM)	> 64
CCCN(Cc1ccc(CC)cc1)CC(O)(Cn1cncn1)c1ccc(F)cc1F (centres undefined)	1 (≈ 2.41 µM)	0.0156 (≈ 0.0376 µM)	1 (≈ 2.41 µM)	0.25 (≈ 0.603 µM)	0.25 (≈ 0.603 µM)	1 (≈ 2.41 µM)	0.25 (≈ 0.603 µM)	> 64
CCCN(Cc1ccc(C)cc1)CC(O)(Cn1cncn1)c1ccc(F)cc1F (centres undefined)	0.0625 (≈ 0.156 µM)	0.0625 (≈ 0.156 µM)	0.25 (≈ 0.624 µM)	0.0625 (≈ 0.156 µM)	0.0625 (≈ 0.156 µM)	0.25 (≈ 0.624 µM)	0.0156 (≈ 0.039 µM)	> 64
CCCN(Cc1ccc(Br)cc1)CC(O)(Cn1cncn1)c1ccc(F)cc1F (centres undefined)	0.25 (≈ 0.537 µM)	0.0625 (≈ 0.134 µM)	0.25 (≈ 0.537 µM)	0.0156 (≈ 0.0335 µM)	0.0625 (≈ 0.134 µM)	0.25 (≈ 0.537 µM)	0.0625 (≈ 0.134 µM)	> 64
Cc1ccccc1CN(CC(O)(Cn1cncn1)c1ccc(F)cc1F)C(C)C (centres undefined)	0.25 (≈ 0.624 µM)	0.0156 (≈ 0.039 µM)	0.25 (≈ 0.624 µM)	0.0625 (≈ 0.156 µM)	0.25 (≈ 0.624 µM)	0.25 (≈ 0.624 µM)	0.0625 (≈ 0.156 µM)	> 64
CCCCN(Cc1cccc(Cl)c1)CC(O)(Cn1cncn1)c1ccc(F)cc1F (centres undefined)	1 (≈ 2.3 µM)	1 (≈ 2.3 µM)	0.25 (≈ 0.575 µM)	0.25 (≈ 0.575 µM)	1 (≈ 2.3 µM)	1 (≈ 2.3 µM)	0.25 (≈ 0.575 µM)	> 64

Now from value to compound:

MIC80 [1] [µg/mL]	MIC80 [2] [µg/mL]	MIC80 [3] [µg/mL]	MIC80 [4] [µg/mL]	MIC80 [5] [µg/mL]	MIC80 [6] [µg/mL]	MIC80 [7] [µg/mL]	MIC80 [8] [µg/mL]	SMILES
0.0625 (≈ 0.145 µM)	0.0156 (≈ 0.0362 µM)	0.25 (≈ 0.579 µM)	0.0625 (≈ 0.145 µM)	0.25 (≈ 0.579 µM)	0.25 (≈ 0.579 µM)	0.0156 (≈ 0.0362 µM)	64 (≈ 148 µM)	CC(C)N(Cc1ccc([N+](=O)[O-])cc1)CC(O)(Cn1cncn1)c1ccc(F)cc1F (centres undefined)
0.25 (≈ 0.624 µM)	0.0625 (≈ 0.156 µM)	0.0625 (≈ 0.156 µM)	0.0625 (≈ 0.156 µM)	0.0625 (≈ 0.156 µM)	0.25 (≈ 0.624 µM)	0.0156 (≈ 0.039 µM)	> 64	CCCCN(Cc1ccccc1)CC(O)(Cn1cncn1)c1ccc(F)cc1F (centres undefined)
0.0625 (≈ 0.148 µM)	0.0625 (≈ 0.148 µM)	0.25 (≈ 0.594 µM)	0.0625 (≈ 0.148 µM)	0.25 (≈ 0.594 µM)	0.25 (≈ 0.594 µM)	0.0625 (≈ 0.148 µM)	1 (≈ 2.38 µM)	CC(C)N(Cc1ccc(Cl)cc1)CC(O)(Cn1cncn1)c1ccc(F)cc1F (centres undefined)
1 (≈ 2.3 µM)	1 (≈ 2.3 µM)	1 (≈ 2.3 µM)	1 (≈ 2.3 µM)	1 (≈ 2.3 µM)	1 (≈ 2.3 µM)	1 (≈ 2.3 µM)	> 64	CCCCN(Cc1ccc(Cl)cc1)CC(O)(Cn1cncn1)c1ccc(F)cc1F (centres undefined)
0.25 (≈ 0.594 µM)	0.0156 (≈ 0.0371 µM)	1 (≈ 2.38 µM)	0.25 (≈ 0.594 µM)	1 (≈ 2.38 µM)	0.25 (≈ 0.594 µM)	1 (≈ 2.38 µM)	> 64	CC(C)N(Cc1cccc(Cl)c1)CC(O)(Cn1cncn1)c1ccc(F)cc1F (centres undefined)
0.25 (≈ 0.594 µM)	0.0625 (≈ 0.148 µM)	0.25 (≈ 0.594 µM)	0.25 (≈ 0.594 µM)	0.25 (≈ 0.594 µM)	4 (≈ 9.5 µM)	0.0625 (≈ 0.148 µM)	> 64	CCCN(Cc1cccc(Cl)c1)CC(O)(Cn1cncn1)c1ccc(F)cc1F (centres undefined)
0.25 (≈ 0.618 µM)	0.0625 (≈ 0.155 µM)	0.25 (≈ 0.618 µM)	0.0625 (≈ 0.155 µM)	0.25 (≈ 0.618 µM)	1 (≈ 2.47 µM)	0.0625 (≈ 0.155 µM)	> 64	CC(C)N(Cc1ccccc1F)CC(O)(Cn1cncn1)c1ccc(F)cc1F (centres undefined)
0.25 (≈ 0.537 µM)	0.0625 (≈ 0.134 µM)	0.25 (≈ 0.537 µM)	0.0039 (≈ 0.00838 µM)	0.25 (≈ 0.537 µM)	1 (≈ 2.15 µM)	0.0625 (≈ 0.134 µM)	> 64	CCCN(Cc1ccccc1Br)CC(O)(Cn1cncn1)c1ccc(F)cc1F (centres undefined)
1 (≈ 2.41 µM)	0.0625 (≈ 0.151 µM)	1 (≈ 2.41 µM)	1 (≈ 2.41 µM)	1 (≈ 2.41 µM)	1 (≈ 2.41 µM)	0.25 (≈ 0.603 µM)	> 64	CCc1ccc(CN(CC(O)(Cn2cncn2)c2ccc(F)cc2F)C(C)C)cc1 (centres undefined)
